S1P3 agonist – human S1P3 receptor agonists, primary screen, cell-based, primary and confirmation, NFAT-BLA reporter. Sphingosine 1-phosphate receptor 3 (Homo sapiens), Q99500. S1P3 NFAT-BLA reporter cells, agonism, FRET ratio; relative to 1 µM S1P, basal subtracted. activation, % at 4.5 µM. hit rate 0.1% among 60,000;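 active = activation above the screen-wide mean plus 3 SD, cut at about 4.5% in these data, passing the limit was not always enough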
Target sequence (Q99500 whole entry, looked up): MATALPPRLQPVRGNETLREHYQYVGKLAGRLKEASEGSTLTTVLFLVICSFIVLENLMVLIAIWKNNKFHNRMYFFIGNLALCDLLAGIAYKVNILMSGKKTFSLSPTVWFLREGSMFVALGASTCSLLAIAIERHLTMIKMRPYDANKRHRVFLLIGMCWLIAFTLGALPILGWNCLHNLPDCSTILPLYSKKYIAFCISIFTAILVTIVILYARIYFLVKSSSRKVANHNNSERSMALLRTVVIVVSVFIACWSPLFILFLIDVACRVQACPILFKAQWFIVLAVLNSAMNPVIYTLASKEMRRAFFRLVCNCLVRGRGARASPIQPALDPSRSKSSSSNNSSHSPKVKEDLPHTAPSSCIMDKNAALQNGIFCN
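Material: Human S1P3 NFAT-BLA reporter CHO cells | Incubation: Overnight plating, 4 h compound 37 °C, 2 h substrate RT | Signal: FRET β-lactamase substrate fluorescence, excitation 405 nm, 460/535 nm emission ratio, background-subtracted | Compound: 4.5 µM final, single dose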
S1P1 ag-PAM – S1P1 agonists and agonism potentiators, primary screen, cell-based, primary and confirmation screens, CRE-bla reporter; S1P1 CRE-bla cells, forskolin, beta-lactamase FRET, potentiator mode; S1P1 agonist co-added at EC20, 2 nM; 100% = saturating reference agonist, 0% = basal; activation, % at 9.5 µM; hit rate 0.57% among 56,000; AID 449, 2006;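 active = activation above a cutoff set at the mean activation of all tested compounds plus 3 SD, cut at about 54% in these data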;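 also: forskolin at 4 µM as EC80 and the EC20 agonist is SEW2871; 100% = SEW2871 at its EC100 plus forskolin at EC80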
M1 ag – M1 muscarinic receptor agonists, primary screen, CHO-M1 cells, Fluo-4 calcium, agonist mode. Muscarinic acetylcholine receptor M1. B-score at 10 µM. AID 626, 2007. Fluo-4 calcium fluorescence; hits give high values. hit rate 3% among 64,000;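 active = fluorescence rise, raw or as B-score row- and column-corrected plate score, outside the 99.7% band of its plate's samples, either direction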
D1 allo mod – D1 CRE-luciferase signal change, two-sided – cell-based, HEK293 D1, dopamine EC30, D1 allosteric modulator project, primary screen | dopamine EC30 potentiation; actives deviate in either direction | hit rate 5.9% among 58,000 | D(1A) dopamine receptor (Homo sapiens), P21728 | AID 641, 2007 | B-score at 10 µM;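 active = luminescence count or its row- and column-corrected plate score outside the 99.7% band of the plate's sample wells, on either side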
M1 antag – antagonists of rat M1 muscarinic receptor; hit rate 3.4% among 64,000; Muscarinic acetylcholine receptor M1 (Rattus norvegicus), P08482; B-score at 10 µM; AID 628, 2007; CHO-M1 cells, Fluo-4 calcium, ACh EC80 antagonist mode; hits give low values;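 active = calcium fluorescence response, raw or row-and-column corrected B-score, differing from the plate sample mean either way at a set confidence level, mostly lower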
TNAP act DEA – human TNAP enzyme activators, primary screen, biochemical, luminescent, intermediate phosphate acceptor level; Alkaline phosphatase, tissue-nonspecific isozyme (Homo sapiens), P05186; purified TNAP, CDP-star luminescence, 100 mM DEA, 30 min; hits give high values; scale: 0 levamisole-inhibited, 1 vehicle-only enzyme; activation factor at 20 µM; 64,000 tested, under 10 active;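 active = activation factor of at least 2 at 20 µM, relative to controls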
D1 PAM confirm – D1 receptor positive allosteric modulators, retest, confirmation, cell-based, HEK293 D1, CRE-luciferase, duplicate; shares compounds with D1 allo mod; dopamine EC30 potentiation; hits give high values; luminescence at 10 µM; hit rate 88% among 2,200;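 active = luminescence in either of two replicates above the same-plate mean plus 3 SD of the low-dose dopamine control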
D1 ag no DA – D1 receptor agonism without dopamine, confirmation, mechanism study for D1 allosteric modulator project, cell-based, HEK293 D1, CRE-luciferase, secondary assay 1; hit rate 0.8% among 1,900; shares compounds with D1 allo mod; luminescence, no dopamine; hits give high values; AID 646, 2007; luminescence at 10 µM; in the data active = luminescence above about 3900
Isoprot counter – counter-screen for D1 modulators: isoproterenol response in HEK293 cells; AID 647; luminescence at 10 µM; HEK293 D1 CRE-luciferase, isoproterenol EC30 counter-screen; hits give high values; hit rate 63% among 2,200; shares compounds with D1 allo mod;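 active = luminescence in either replicate above plate mean of wells with a partly effective reference agonist dose plus 3 SD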;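 also: isoproterenol raises cAMP through native beta-adrenoceptor Gs so signal bypasses D1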
Starred values were filed as active, the others as inactive; . = not tested or not shown. Rows were chosen to be rich in hits. Some 11% of all compounds tested hit in one or more screens of this group.

SMILES	S1P3 agonist	S1P1 ag-PAM	M1 ag	D1 allo mod	M1 antag	TNAP act DEA	D1 PAM confirm	D1 ag no DA	Isoprot counter
CCOC(=O)c1[nH]cnc1C(=O)Nc1ccccn1	-0.8	-11.8	0.373	3.97*	0.0592	1	10664*	1452	2932
CC(C)(C)OC(=O)NC(CCCCNC=O)C(=O)O (stereo not given)	-0.5	17.0	-0.323	-0.328	0.29	1	.	.	.
c1coc(-c2nc3ccccc3nc2-c2ccco2)c1	.	.	0.274	6.73*	0.127	1	14092*	.	4012*
c1coc(-c2nn3c(-c4ccco4)nnc3s2)c1	-0.1	-16.0	1.6	2.82*	1.4	1	12468*	1852	3112*
Cc1ccc(-n2c(SCC(=O)OC(C)C)nnc2-c2cnccn2)cc1	0.5	-2.9	0.196	4.6*	0.622	0.9	8068*	1636	2948
Clc1ccc(CN2C3=NCCCN3c3ccccc32)cc1	-0.6	-12.7	-0.86	-0.394	-0.837	1.1	.	.	.
CCC(OC(=O)c1cc2sccc2n1C)C(=O)NCc1ccco1 (stereo not given)	-1.2	17.8	0.825	0.43	0.0136	0.9	.	.	.
COCCCNC(=O)CCN1C(=O)COc2ccccc21	-0.6	-17.2	-0.0178	0.607	0.638	1	.	.	.
CC1(C)Cc2c(c(-c3ccco3)[nH]c(=O)c2C#N)CO1	-0.7	-2.7	0.0867	4.25*	0.2	1	15660*	1772	3284*
N#Cc1c2n(c3c(=O)n(Cc4ccccc4Cl)cnc13)CCCC2	0.0	4.9	0.271	3.38*	0.11	0.9	9264*	1636	3972*
CCN=C1SC(CC(=O)NC(N)=O)C(=O)N1CC (stereo not given)	.	.	0.281	4.31*	0.00206	0.8	20476*	1496	3780*
CC(=O)c1ccc(C(=O)Nc2ccc(N3CCOCC3)cc2)cc1	-0.9	6.3	-1.46	1.44	0.162	0.9	.	.	.
CCC1Oc2ccc(C)cc2N(CC(=O)NCCN2C(C)CCCC2C)C1=O (stereo not given)	0.1	4.5	0.316	4.98*	-1.82	1	4656	1552	2612
CCOC(=O)c1cnc(-n2nc(C)cc2C)nc1Nc1ccc(N(C)C)cc1	-0.6	1.0	1.37	12.4*	-1.2	0.8	12468*	1584	3496*
COc1ccc(-c2cnn(-c3ccccc3)c2N)cc1OC	-0.8	-24.2	0.205	0.035	-0.0459	0.9	.	.	.
CCOC(=O)c1[nH]c2ccccc2c1N=CN(CC)CC	-0.4	1.6	-0.287	.	-0.012	0.9	.	.	.
CCOCCCNC(=O)c1c(C)c(C(=O)OCC)n(C)c1C	-0.6	-19.9	0.477	0.298	0.633	1	.	.	.
Cc1cc(NC(=O)c2sccc2C)n(-c2cccc(Cl)c2)n1	-0.3	-27.6	0.418	4.87*	0.35	0.9	12892*	1740	3424*
Cc1nnc(NC(=O)CCC(=O)NCc2ccco2)s1	-1.2	-6.0	-0.29	0.0607	1.22	0.9	.	.	.
CC(=O)Nc1cccc(NC(=O)c2cc3ccccc3o2)c1	-0.2	-4.0	3.92	.	-0.267	0.9	.	.	.
